Assay outcomes (PubChem)
APP 5'UTR act – activates APP 5'UTR luciferase reporter. SH-SY5Y APP 5'UTR luciferase reporter, luminescence; zero percent = DMSO vehicle wells. activation, % at 2 µM. 190,000 tested, 1% active;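 active = activation above a set limit, based on mean plus 3 SD of controls, cut at about 140% in these data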
STAT3 inh – reduces IL-6 driven STAT3 reporter signal | U3A cells, IL-6 STAT3-luciferase reporter, luminescence; host cell line lacks STAT1 | inhibition, % at 5.5 µM | AID 862 | 190,000 tested, 0.89% active;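 active = inhibition above the mean inhibition across all screened compounds plus 3 SD, cut at about 44% in these data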
STAT1 act – activators of IFN-gamma induced STAT1 signaling; 200,000 tested, 2.6% active; activation (% of control), % at 5.5 µM; AID 932; NIH 3T3 STAT1-luciferase reporter, luminescence; 100% = IFN-gamma alone, no compound;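 active = activation above the screen-wide mean activation plus 3 SD, cut at about 130% in these data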
STAT3 activator – increases IL-6 driven STAT3 reporter signal; U3A cells, IL-6 STAT3-luciferase reporter, luminescence; 100% = signal with IL-6 EC80 alone; activation (% of control), % at 5.6 µM; AID 871; 190,000 tested, 0.91% active;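 active = activation above the screen-wide mean of compound activation plus 3 SD, cut at about 130% in these data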
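Test system: STAT3-luciferase reporter U3A cells; Detection: reporter luminescence signal; Times: 1 h compound pre-exposure, 6 h IL-6 stimulation, 37 °C; Benchmarks: IL-6-only high control; Also added: IL-6 stimulus at 33 ng/mL final.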
NF-kB expr up – raises NF-kB expression in human neuronal cells; NF-kB reporter expression; active compounds read high; fold change at 12.5 µM; 190,000 tested, 1.6% active; AID 1239; in the data active = fold change above about 3.3
STAT1 inh – reduces IFN-gamma driven STAT1 reporter signal | NIH 3T3 STAT1-luciferase reporter, luminescence | inhibition, % at 5.5 µM | 200,000 tested, 0.35% active | AID 920;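 active = inhibition above a set limit, the mean inhibition across all tested compounds plus 3 SD, cut at about 34% in these data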
Each line names hits and unclear results; the compound was inactive in the other large screens. Hits are enriched below; roughly 5.1% of the tested compounds scored in any of these assays.

COCCCNC(=S)NNC(=S)Nc1ccc(F)cc1F	none
COc1ccc(S(=O)(=O)NCCOc2cccc3cccnc23)cc1OC	STAT1 act 129
O=C1CCC2S/C(=C/Nc3ccc(C(F)(F)F)cc3)C(=O)N12 (centres undefined)	STAT3 inh 78, STAT1 inh 66
COc1ccc(-c2csc(-c3cccnc3)n2)cc1C	STAT1 act 149.5
CCOC(=O)c1ccc(N=Nc2c(C)c(C#N)c(O)[nH]c2=O)cc1	APP 5'UTR act 135, NF-kB expr up 3.6
CC1=NCCN1S(=O)(=O)c1ccccc1[N+](=O)[O-]	none
CC(=O)N1CCN(c2ccccc2NC(=O)COc2ccc(Cl)cc2Cl)CC1	none
O=C(CN1CCN(c2ccccc2O)CC1)NC(=O)NCc1ccco1	none
O=C1CN(C(=S)NC(=O)c2ccc(-c3ccccc3)cc2)CCN1	STAT1 act 132.9
Cc1cc(C(=O)N/N=C/c2ccc3c(c2)OCO3)c(C)o1	none
CCCc1cc(=O)[nH]c(SCC(=O)NCCCC(=O)OCC)n1	none
O=C(O)c1ccc(-c2nc(-c3ccccc3Cl)cs2)cc1	STAT1 act 134.3
COCCn1c(C)cc(/C=C2/NC(=O)N(c3cccc(Cl)c3)C2=O)c1C	STAT1 act 137.8
O=C(/C=C/c1ccco1)N1CCc2ccccc21	APP 5'UTR act 249.7, NF-kB expr up 7.7
Cc1cc(C)nc(Oc2ccc(Br)cc2Br)n1	STAT1 act 142
Cc1cc(-c2nnc(-c3cc4ccccc4oc3=O)o2)c(C)n1-c1ccccc1	none
COc1ccc(CC(=O)Nc2ccc3c(c2)CCC3)cc1	none
CCC(CC)C(=O)Nc1cccc(C(=O)c2ccccc2)c1	none
Cc1cc(C)c[n+](-c2nc3ccccc3nc2C(=C=[N-])C#N)c1	NF-kB expr up 4.4
Cn1c(CCCOc2ccc(Cl)cc2Cl)nnc1SCC(=O)Nc1ccc(F)c(Cl)c1	none
S=C(NCCc1ccccc1)Nc1cnc2ccccc2c1	none
Cc1cc(N2CCOCC2)nc(SCC(=O)OCc2ccccc2)n1	none (no result: NF-kB expr up)
COC(=O)CCCn1c(C)cc(C(=O)CCl)c1C	NF-kB expr up 3.6
CC(C)CC1c2[nH]c3ccccc3c2CCN1C(=O)C1CCOCC1 (centres undefined)	none
CC(=O)OCC1(C)CN(c2ccccc2)N(C(C)=O)C1=O (centres undefined)	none
COC(=O)c1ccccc1NC(=O)c1noc2c1CCCC2	none
O=C(NCC(=O)N(Cc1cccs1)C(C(=O)NC1CCCCC1)c1ccco1)c1ccco1 (centres undefined)	none
O=C(CN1CCCc2ccccc21)NCc1ccccc1Cl	none
Cc1ccc(N/C=C2\CCCCC2=O)nc1	STAT1 act 135
CC(C)COc1ccc(C(=O)Nc2ccccc2[N+](=O)[O-])cc1	STAT1 act 132.8
COc1ccc(-c2noc(-c3ccccc3Cl)n2)cc1OC	STAT1 act 143, NF-kB expr up 4.9
CCOc1ccc(-c2cn(-c3ccc(OC)cc3)c(SC)n2)cc1	STAT1 act 143.6, NF-kB expr up 3.8
Cc1ccc(S(=O)(=O)CC(=O)Nc2nc(-c3ccccc3)cs2)cc1	none
CCC(NC(=O)C1CCC1)c1ccc(C)cc1 (centres undefined)	none
COc1ccc(/C=C/C(=O)Nc2cccc(C(C)=O)c2)cc1	STAT1 act 130
CC(=O)c1sc(N/N=C\c2ccccc2O)nc1C	NF-kB expr up 5.88
O=C(/C=C/c1ccc([N+](=O)[O-])cc1)NCc1ccc2c(c1)OCO2	none
COc1ccc(/C=N/OC(=O)Nc2ccccc2OC)cc1	NF-kB expr up 6.3
CN=c1scc(-c2ccccc2F)n1/N=C/c1ccc(O)c(O)c1O	STAT3 inh 50.5, STAT1 inh 87.4
Cc1ccc(OCCn2cnc3c(N)ncnc32)cc1	STAT1 act 129
O=C1CC(c2ccccc2)Sc2nc3ccccc3n21 (centres undefined)	APP 5'UTR act 167.8, STAT1 act 131.7
CCOC(=O)c1cccc(COC(=O)c2cccc(-c3nnc(-c4ccccc4)o3)c2)c1	STAT1 act 131
Nc1c(-c2ccccc2)c(CN2CCOCC2)nn1-c1cccc([N+](=O)[O-])c1	none
COc1cccc(CN2CCCC(CNC(=O)c3ccc(F)cc3)C2)c1OC (centres undefined)	none
N/C(=N\OC(=O)c1ccc(Cl)cc1Cl)c1ccccn1	STAT3 inh 86, STAT1 inh 89
